In ChEMBL document CHEMBL1124898, “Novel agents effective against solid tumors: the diarylsulfonylureas. Synthesis, activities, and analysis of quantitative structure-activity relationships” (J Med Chem, 1990):
In brackets after ≈: the same amount, converted by molar mass.

What was measured:
CCRF-CEM = assay: Concentration required to inhibit growth of CCRF-CEM cells in culture for 72 hr to 50% of control growth; assay type: functional, cell-based; conditions: Homo sapiens
[1] = Antitumor activity in vivo against the 6C3HED lymphosarcoma dosed for 10 days at 150 mg/kg; assay type: functional; conditions: Mus musculus, 192 h, in the assay text read “dosed for 8 days” for “dosed for 10 days”
How it was run: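 Tumor fragments (about 1–2 mm) implanted sc via trochar into a subaxillary site of syngeneic mice (C3H, C57BL/6, Balb/C or DBA/2) or Holtz rats. Groups were 7–10 randomized animals. Compound was suspended in 2.5% Emulphor in 0.9% saline and given orally by gavage or ip, usually from the day after implantation. Tumor volume versus untreated controls was measured one day after the final dose and reported as % inhibition. Scoring bands: +++ 95–100%, ++ 80–94%.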

[2] = Antitumor activity in vivo against the 6C3HED lymphosarcoma, dosed for 8 days at 300 mg/kg; conditions: Mus musculus, 192 h
Rattus norvegicus = assay: Hypoglycemic activity expressed as (Maximum reduction in blood glucose in mg/dL relative to predosing glucose level)/(time in hours at which maximum reduction occurred); assay type: functional
How it was run: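 Fed male Sprague-Dawley rats (175–200 g), four per compound, received a single oral gavage dose of 200 mg/kg suspended in 5% acacia. Tail blood was sampled before dosing and at 1, 2, 3 and 5 h, and glucose was measured by glucose oxidase/peroxidase colorimetry. Each rat served as its own control. Value = maximum fall from predose glucose (mg/dL) divided by the hour at which that maximum occurred.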

[3] = Antitumor activity in vivo against the 6C3HED lymphosarcoma dosed for 8 days at 150 mg/kg; conditions: Mus musculus, 192 h

| SMILES | IC50 (CCRF-CEM) [µg/mL] | inhibition in vivo at 150 mg/kg [1] [%] | inhibition in vivo at 300 mg/kg [2] [%] | Ratio (Rattus norvegicus) | inhibition in vivo at 150 mg/kg [3] [%] |
| --- | --- | --- | --- | --- | --- |
| O=C(Nc1ccc(C(F)(F)F)cc1)NS(=O)(=O)c1cccc(C(F)(F)F)c1 | 15.6 (≈ 37.8 µM) | 39 | – | – | – |
| Cc1ccc(S(=O)(=O)NC(=O)Nc2cc(Cl)c(Cl)c(Cl)c2)cc1 | > 20 | – | 44 | 0 | – |
| Cc1ccc(S(=O)(=O)NC(=O)Nc2ccc3c(c2)OCO3)cc1 | > 20 | – | 54 | – | – |
| Cc1ccc(S(=O)(=O)NC(=O)Sc2ccc(Cl)cc2)cc1 | 0.9 (≈ 2.63 µM) | 33 | – | – | – |
| Cc1ccc(S(=O)(=O)NC(=O)Nc2ccc(Cl)cc2Cl)cc1 | > 20 | – | 39 | – | – |
| Cc1ccc(S(=O)(=O)NC(=O)Nc2ccc(Br)cc2)cc1 | 8.2 (≈ 22.2 µM) | – | – | – | 100 |
| O=C(Nc1ccc(Cl)cc1)NS(=O)(=O)c1ccc2c(c1)CCCC2 | 14.6 (≈ 40 µM) | – | 70 | – | – |
| O=C(Nc1ccc(C(F)(F)F)cc1)NS(=O)(=O)c1ccc(Cl)c(Cl)c1 | 15.5 (≈ 37.5 µM) | 85 | – | – | – |
| COc1ccc(S(=O)(=O)NC(=O)Nc2ccc(Br)cc2)cc1 | 14.3 (≈ 37.1 µM) | 99 | – | – | – |
| Cc1ccc(S(=O)(=O)NC(=O)Nc2ccccc2Cl)cc1 | > 20 | – | 1 | – | – |
| Cc1ccccc1S(=O)(=O)NC(=O)Nc1ccc(C(F)(F)F)cc1 | 13.7 (≈ 38.2 µM) | 67 | – | – | – |
| Cc1ccc(S(=O)(=O)NC(=O)Nc2nc(C)cc(C)n2)cc1 | > 20 | – | 0 | – | – |
| Cc1ccc(S(=O)(=O)NC(=O)Nc2ccc([N+](=O)[O-])cc2)cc1 | 7.4 (≈ 22.1 µM) | – | 34 | – | – |
| Cc1ccc(S(=O)(=O)NC(=O)Nc2ccc(F)c(F)c2)cc1 | 12.8 (≈ 39.2 µM) | – | 60 | – | – |
| CC(C)(C)c1ccc(S(=O)(=O)NC(=O)Nc2ccc(Cl)cc2)cc1 | 13.5 (≈ 36.8 µM) | – | 84 | – | – |
| CCCCOC(=O)c1ccc(NC(=O)NS(=O)(=O)c2ccc(C)cc2)cc1 | > 20 | – | 0 | – | – |
| O=C(Nc1ccc(Cl)cc1)NS(=O)(=O)c1cccc(Cl)c1 | 9 (≈ 26.1 µM) | 98 | – | – | – |
| COc1ccc(S(=O)(=O)NC(=O)Nc2ccc(C(F)(F)F)cc2)cc1 | 8 (≈ 21.4 µM) | – | – | – | 100 |
| COc1ccc(NC(=O)NS(=O)(=O)c2ccc(C)cc2)cc1OC | > 20 | – | 12 | – | – |
| COC(=O)c1ccc(S(=O)(=O)NC(=O)Nc2ccc(C(F)(F)F)cc2)cc1 | 2.6 (≈ 6.46 µM) | 0 | – | – | – |
| Cc1ccc(S(=O)(=O)NC(=O)Nc2ccccc2C)cc1 | > 20 | – | 32 | – | – |
| Cc1ccc(S(=O)(=O)NC(=O)Oc2ccc(Cl)cc2)cc1 | > 20 | – | 43 | – | – |
| CCc1ccc(S(=O)(=O)NC(=O)Nc2ccc(Cl)cc2)cc1 | 7.5 (≈ 22.1 µM) | – | – | – | 100 |
| O=C(Nc1ccc(Br)cc1)NS(=O)(=O)c1ccc(Br)cc1 | 14.1 (≈ 32.5 µM) | – | – | – | 100 |
| O=C(Nc1ccc(Cl)c(Cl)c1)NS(=O)(=O)c1ccc(Cl)cc1 | 9.9 (≈ 26.1 µM) | 85 | – | – | – |
| Cc1ccc(S(=O)(=O)NC(=O)Nc2ccc(F)cc2)cc1 | 17.4 (≈ 56.4 µM) | – | 95 | – | – |
| Cc1ccc(S(=O)(=O)NC(=O)Nc2ccc(Cl)cc2)cc1C | 13.6 (≈ 40.1 µM) | – | 100 | – | – |

| SMILES | IC50 (CCRF-CEM) [µg/mL] | inhibition in vivo at 150 mg/kg [1] [%] | inhibition in vivo at 300 mg/kg [2] [%] | Ratio (Rattus norvegicus) | inhibition in vivo at 150 mg/kg [3] [%] |
| --- | --- | --- | --- | --- | --- |
| Cc1ccc(S(=O)(=O)NC(=O)Nc2ccc(CC#N)cc2)cc1 | > 20 | – | 10 | – | – |
| O=C(Nc1ccc(Br)cc1)NS(=O)(=O)c1ccccc1 | 7.1 (≈ 20 µM) | 82 | – | – | – |
| O=C(Nc1ccc(Cl)cc1)NS(=O)(=O)c1ccc2c(c1)CCO2 | 16.1 (≈ 45.6 µM) | – | 94 | – | – |
| O=C(Nc1ccc(Cl)c(Cl)c1)NS(=O)(=O)c1ccccc1 | 1.5 (≈ 4.35 µM) | – | – | – | 100 |
| CC(=O)c1ccc(S(=O)(=O)NC(=O)Nc2ccc(Cl)cc2)cc1 | 16.9 (≈ 47.9 µM) | – | 55 | – | – |
| Cc1ccc(S(=O)(=O)NC(=O)Nc2ccccn2)cc1 | > 20 | – | 2 | – | – |
| Cc1ccc(S(=O)(=O)NC(=O)Nc2ccc3c(c2)C(=O)CC3)cc1 | > 20 | – | 0 | – | – |
| Cc1ccc(S(=O)(=O)NC(=O)Nc2cc(Cl)c(Cl)cc2C)cc1 | 16 (≈ 42.9 µM) | – | 15 | – | – |
| O=C(Nc1ccc(Cl)cc1)NS(=O)(=O)c1ccccc1 | 3.8 (≈ 12.2 µM) | – | – | – | 100 |
| O=C(Nc1ccc(Cl)cc1)NS(=O)(=O)c1ccc2ccccc2c1 | 11.2 (≈ 31 µM) | – | 100 | 0 | – |
| O=C(Nc1ccc(Cl)cc1)NS(=O)(=O)c1ccc(Cl)c(Cl)c1 | 14.2 (≈ 37.4 µM) | – | – | – | 100 |
| Cc1ccc(S(=O)(=O)NC(=O)Nc2ccc3ccccc3c2)cc1 | 28 (≈ 82.3 µM) | – | 5 | – | – |
| Cc1ccc(S(=O)(=O)NC(=O)Nc2cccc3ccccc23)cc1 | > 20 | – | 0 | – | – |
| Cc1cccc(S(=O)(=O)NC(=O)Nc2ccc(Cl)cc2)c1 | 4.3 (≈ 13.2 µM) | – | – | – | 100 |
| COc1ccc(NC(=O)NS(=O)(=O)c2ccc(OC)cc2)cc1 | 15.3 (≈ 45.5 µM) | – | 16 | – | – |
| Cc1ccc(S(=O)(=O)NC(=O)Nc2ccc(Cl)c([N+](=O)[O-])c2)cc1 | 15.8 (≈ 42.7 µM) | – | 30 | – | – |
| Cc1ccc(S(=O)(=O)NC(=O)Nc2ccc(I)cc2)cc1 | 19.6 (≈ 47.1 µM) | 76 | – | – | – |
| Cc1ccc(S(=O)(=O)NC(=O)Nc2ccc(Oc3ccccc3)cc2)cc1 | > 20 | – | 0 | – | – |
| O=C(Nc1ccc(Cl)cc1)NS(=O)(=O)c1ccc(F)cc1 | 6.3 (≈ 19.2 µM) | 79 | – | – | – |
| Cc1ccc(S(=O)(=O)NC(=O)Nc2ccc(Cl)cn2)cc1 | > 20 | – | 43 | – | – |
| O=C(Nc1ccc(C(F)(F)F)cc1)NS(=O)(=O)c1ccc(Cl)cc1 | 5.8 (≈ 15.3 µM) | 94 | – | 0 | – |
| Cc1ccc(S(=O)(=O)NC(=O)Nc2ccc(Cl)c(Cl)c2)cc1 | 5.8 (≈ 16.1 µM) | – | 100 | – | – |
| O=C(Nc1ccc(Cl)cc1)NS(=O)(=O)c1cccnc1 | 7.1 (≈ 22.8 µM) | – | 3 | – | – |
| O=C(Nc1ccc(C(F)(F)F)cc1)NS(=O)(=O)c1ccccc1 | 6 (≈ 17.4 µM) | 81 | – | – | – |
| COc1ccc(S(=O)(=O)NC(=O)Nc2ccc(Cl)cc2)cc1 | 12.6 (≈ 37 µM) | – | – | – | 100 |
| Cc1ccc(S(=O)(=O)NC(=O)NC2CCCCC2)cc1 [GLYCYCLAMIDE] | > 20 | – | 56 | – | – |
